Series [1] in a line: folding enthalpy; higher = less favourable; fluorescence melt of hairpins on a sequencing array, two-state fit. The conditions noted are these: sodium 0.088 M. A digest of the protocol: (§1)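 Cy3 signals were normalised both to pre-quench Cy3 and to control constructs. They came from library hairpins carrying annealed Cy3 and quencher oligos on a sequenced MiSeq flow cell, imaged in 50 mM Na-HEPES pH 8.0, 25 mM NaCl, in 2.5 °C steps up to 60 °C. Bootstrapped two-state fits gave melting temperature and folding enthalpy, and four replicates were combined by inverse variance. Fitted temperatures were then raised by 9.35 °C to match UV melts.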

Series [2] can be described thus: melting temperature; fluorescence melt of hairpins on a sequencing array, two-state fit, raised by 9.35 °C to match UV melts. The conditions noted are these: sodium 0.088 M. A digest of the protocol:
as §1

Turning to GAAACCGAAAGGTACTTC ((((((....)))..))), the folding enthalpy in series [1] was -17.8 kcal/mol. Also, the Tm in series [2] was found to be 34.6 °C.
The matching figures for GTAGACGAAAGTCGATAC ((((((....)))..))): -11.2 kcal/mol and 34.7 °C.
The matching figures for GGTGTAGGAAACTACATC (.(((((....))))).): -27.4 kcal/mol and 42.2 °C.
The corresponding values for GTCCACGAAAGTGGAGAC ((((((....)))..))) are -9.62 kcal/mol and 48.7 °C.
Take GACTTCGGAAACAAAGTC (((((.(....).))))): the folding enthalpy in series [1] is -25.6 kcal/mol. The Tm in series [2] was 34 °C.
The corresponding values for GATCAGGACACTGATC ((((((....)))))) are -45.4 kcal/mol and 56.7 °C.
The matching figures for GGAGACGAAAGTCCATCC ((((((....)))..))): -10.1 kcal/mol and 30.3 °C.
The matching figures for GGCACCGGAAACGGTGTC (.(((((....))))).): -24.8 kcal/mol and 59.9 °C.
With GATCACTAAGTGATC ((((((...)))))), in series [1], the folding enthalpy is -33.9 kcal/mol. For the same sequence, the Tm in series [2] came to 55.2 °C.
The corresponding values for GGTCTCGAAAGAGCGACC ((((((....)))..))) are -18.1 kcal/mol and 37.3 °C.
The matching figures for GATCGGGTGACCGATC ((((((....)))))): -36.4 kcal/mol and 67 °C.
GTTGATGGAAACATCAAC (((((((....))))))): in series [1], the folding enthalpy was -46.2 kcal/mol. The Tm in series [2] stood at 57.7 °C.
The corresponding values for GATCGAAAATCGATC ((((((...)))))) are -29.9 kcal/mol and 47.6 °C.
In the case of GGCTACGAAAGTAACGCC ((((((....)))..))), the folding enthalpy in series [1] was -22.8 kcal/mol. The Tm in series [2] is 46.1 °C.
Consider GCCACTACGAAAGTAGGC (((..(((....)))))), for which the folding enthalpy in series [1] was -13.1 kcal/mol. In series [2], the Tm stood at 41.5 °C.
Turning to GCGAAGCGAAAGCATCGC ((((.((....)).)))), the folding enthalpy in series [1] is -17.4 kcal/mol. The Tm in series [2] was found to be 61.1 °C.
The corresponding values for GGTCCAGGAAACTGGATC (.(((((....))))).) are -32.1 kcal/mol and 49.7 °C.
For the sequence GACTACGAAAGTAATGTC ((((((....)))..))), the folding enthalpy in series [1] is -15.7 kcal/mol. In series [2], the Tm was found to be 34.3 °C.
The corresponding values for GATCTCCAACGAGATC ((((((....)))))) are -39.3 kcal/mol and 49.8 °C.
The matching figures for GATCCCTTCAGGGATC ((((((....)))))): -31.4 kcal/mol and 68.3 °C.
The corresponding values for GCACGTGGAAACACGTAC (.(((((....))))).) are -14.2 kcal/mol and 44.1 °C.
Turning to GCGGGCTGCCGC ((((....)))), the folding enthalpy in series [1] is -19.5 kcal/mol. In series [2], the Tm was 60.9 °C.
The corresponding values for GCTTGGGGAAACCTGAGC (((..((....))..))) are -30.3 kcal/mol and 40 °C.
The corresponding values for GATTGCGGAAACACAATC (((((.(....).))))) are -28.9 kcal/mol and 41.6 °C.
Turning to GGACAACGAAAGTTTTCC (((.(((....))).))), the folding enthalpy in series [1] was -29.2 kcal/mol. Moreover, the Tm in series [2] was 41.2 °C.
As for GCGTAAGAACGC ((((....)))), in series [1], the folding enthalpy was -15.8 kcal/mol. In addition, the Tm in series [2] was determined as 49.5 °C.
The corresponding values for GTTCTAGGAAACTAGGAC ((.((((....)))).)) are -28.5 kcal/mol and 39.7 °C.
The matching figures for GATCCACTCGTGGATC ((((((....)))))): -45.8 kcal/mol and 63.2 °C.
The corresponding values for GAACACGAAAGTGGTTTC ((((((....)))..))) are -14 kcal/mol and 35.5 °C.
With GATTCCGAAAGGATCATC ((((((....)))..))), the folding enthalpy in series [1] is -17 kcal/mol. Besides, the Tm in series [2] amounted to 29.6 °C.
For CGCTACGGAAACGTGCG (((.(((....)))))), the folding enthalpy in series [1] is -33.2 kcal/mol. Further, the Tm in series [2] was found to be 53.3 °C.
The corresponding values for GGCATGCCGAAAGGCGCC (((..(((....)))))) are -16 kcal/mol and 57.5 °C.
The corresponding values for CGCGGACAAATCCGCG ((((((....)))))) are -40.8 kcal/mol and 60.9 °C.
Turning to GGAATCCGAAAGGACTCC (((.(((....))).))), the folding enthalpy in series [1] is -26.2 kcal/mol. Moreover, the Tm in series [2] is 46.3 °C.
The corresponding values for GATCCGTAGGCGGATC ((((((....)))))) are -41.3 kcal/mol and 59.2 °C.
The matching figures for GAATTGGGAAACCGATTC ((((.((....)).)))): -36.4 kcal/mol and 43.4 °C.
Regarding GATCAAGGCGTTGATC ((((((....)))))), the folding enthalpy in series [1] is -35.8 kcal/mol. Further, the Tm in series [2] stood at 48.5 °C.

The values above are taken from the array DNA melting data of Ke et al. (doi:10.1101/2024.01.08.574731).
